Test results: ChEMBL document CHEMBL5532699, “Design, docking optimization, and evaluation of biotin-PEG4-1,8-naphthalimide as a potent and safe antitumor agent with dual targeting of ferroptosis and DNA” (RSC Med Chem, 2024)
The source made the active and inactive calls. The calls are words filed in the database; no cut-off is given here.

Assays:
[1] = system: MGC-803; experiment: Induction of ferroptosis in human MGC-803 cells assessed as increase in intracellular iron level incubated for 24 hrs by FerroOrange staining based confocal microscopic analysis; assay type: functional, cell-based; settings: dose 25-50 µM
[2] = system: MGC-803; experiment: Induction of cell cycle arrest at S phase in human MGC-803 cells assessed as decrease in cyclin E1 protein expression level at 25 to 50 uM incubated for 24 hrs by Western blot analysis; assay type: functional, cell-based; settings: dose 25-50 µM
Summary of the method: (§1)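 MGC-803 cells treated 25 or 50 μM for 24 h, lysed in ice-cold 1% SDS/Tris-HCl pH 7.5 buffer with EDTA, NaCl and protease inhibitors, spun 12,000g 18 min. Protein quantified by BCA; 40–50 μg resolved on 10% SDS-PAGE, transferred to PVDF, milk-blocked 2 h, primary antibody overnight, HRP secondary 1 h at RT. ECL detection with densitometry.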

[3] = system: MGC-803; experiment: Induction of cell cycle arrest in human MGC-803 cells assessed as accumulation of cells at G2/M phase at 100 uM incubated for 24 hrs by PI staining based flow cytometry (Rvb=12.91%); assay type: functional
[4] = system: U-251; experiment: Antitumor activity against human U-251 cells xenografted in nude mouse assessed as tumor inhibition ratio at 24 mg/kg, ip administered once every two days for 21 days relative to control; assay type: functional; settings: U-251, 504 h, time 21 day
Summary of the method: (§2)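 1×10^6 tumor cells injected s.c. into the right flank of nude mice. At mean tumor volume 60–80 mm³, animals randomized to vehicle or treatment groups (n = 6). Compound in 5% v/v DMSO/saline given i.p. every 2 days. Tumor size and weight recorded; volume = lw²/2 from length and width. Body weight tracked as the systemic toxicity index.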

[5] = system: Supercoiled DNA; experiment: Binding affinity to supercoiled circular pBR322 plasmid DNA (unknown origin) assessed as DNA intercalation by measuring migration in gel at 25 to 200 uM incubated for 4 hrs by PI and EtBr staining based gel electrophoresis; assay type: nucleic-acid assay; settings: dose 25-200 µM, in the assay text read “GelRed staining” for “PI and EtBr staining”
Summary of the method: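 0.20 μg pBR322 DNA in relaxation buffer (10 mM Tris, 0.1 mM EDTA, 5 mM MgCl₂, 50 mM KCl, 0.01% BSA, pH 7.5), 20 μL, incubated 4 h at 37°C with or without compound at varied concentrations. Stopped with SDS/bromophenol blue/glycerol loading buffer, run on 0.8% agarose in TAE, stained with GelRed; supercoiled and linear forms scored.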

[6] = system: MGC-803; experiment: Antitumor activity against human MGC-803 cells xenografted in nude mouse assessed as tumor inhibition ratio at 12 mg/kg, ip administered once every two days for 21 days relative to control; assay type: functional; settings: MGC-803, 504 h, time 21 day; summary of the method: as §2
[7] = system: MGC-803; experiment: Induction of ferroptosis in human MGC-803 cells assessed as appearance of ruptured mitochondria at 5 uM incubated for 24 hrs by TEM analysis; assay type: functional, cell-based
Summary of the method: (§3)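 Cell samples prefixed in 3% glutaraldehyde, postfixed in 1% osmium tetroxide, dehydrated through graded acetone (30–100%), embedded in Epon812, cut into 60–90 nm ultrathin sections on copper grids, stained with uranyl acetate 10–15 min and lead citrate 1–2 min at room temperature, examined by TEM.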

[8] = system: MGC-803; experiment: Induction of cell cycle arrest in human MGC-803 cells assessed as accumulation of cells at S phase at 25 uM incubated for 24 hrs by PI staining based flow cytometry (Rvb=28.00%); assay type: functional
[9] = system: MGC-803; experiment: Inhibition of DNA synthesis in human MGC-803 cells at 25 to 50 uM incubated for 24 hrs by EdU staining based fluorescence microscopic analysis; assay type: functional, cell-based; settings: dose 25-50 µM
[10] = system: MGC-803; experiment: Induction of cell cycle arrest at S phase in human MGC-803 cells assessed as increase in P21 protein expression level at 25 to 50 uM incubated for 24 hrs by Western blot analysis; assay type: functional, cell-based; settings: dose 25-50 µM; summary of the method: as §1
[11] = Toxicity in nude mouse xenografted with human U-251 cells assessed as pathological changes in spleen at 24 to 48 mg/kg, ip administered once every two days for 21 days by H and E staining based analysis; assay type: organism-based; settings: in vivo, 504 h, dose 24-48 mg/kg, time 21 day
Summary of the method: (§4)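 Nude mice carrying s.c. xenografts (1×10^6 cells, right flank) randomized at 60–80 mm³ (n = 6), dosed i.p. every 2 days in 5% v/v DMSO/saline. Major organs examined by H&E staining at 200× magnification.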

[12] = system: MGC-803; experiment: Induction of ferroptosis in human MGC-803 cells assessed as increase in mitochondrial membrane density at 5 uM incubated for 24 hrs by TEM analysis; assay type: functional, cell-based; summary of the method: as §3
[13] = system: MGC-803; experiment: Induction of cell cycle arrest in human MGC-803 cells assessed as accumulation of cells at G2/M phase at 25 uM incubated for 24 hrs by PI staining based flow cytometry (Rvb=12.91%); assay type: functional
[14] = Toxicity in nude mouse xenografted with human U-251 cells assessed as pathological changes in heart at 24 to 48 mg/kg, ip administered once every two days for 21 days by H and E staining based analysis; assay type: organism-based; settings: in vivo, 504 h, dose 24-48 mg/kg, time 21 day; summary of the method: as §4
[15] = Toxicity in nude mouse xenografted with human MGC-803 cells assessed as reduction in body weight at 24 to 48 mg/kg, ip administered once every two days for 21 days; assay type: organism-based; settings: in vivo, 504 h, dose 24-48 mg/kg, time 21 day; summary of the method: as §2
[16] = Toxicity in nude mouse xenografted with human MGC-803 cells assessed as effect on animal behavior at 24 to 48 mg/kg, ip administered once every two days for 21 days; assay type: organism-based; settings: in vivo, 504 h, dose 24-48 mg/kg, time 21 day; summary of the method: as §2
[17] = system: calf thymus DNA (Bos taurus); experiment: Competitive binding affinity to calf thymus DNA in presence of propidium iodide by fluorescence intercalator displacement assay
[18] = Toxicity in nude mouse xenografted with human U-251 cells assessed as pathological changes in liver at 24 to 48 mg/kg, ip administered once every two days for 21 days by H and E staining based analysis; assay type: organism-based; settings: in vivo, 504 h, dose 24-48 mg/kg, time 21 day; summary of the method: as §4
[19] = system: MGC-803; experiment: Induction of cell cycle arrest at S phase in human MGC-803 cells assessed as decrease in CDK2 protein expression level at 25 to 50 uM incubated for 24 hrs by Western blot analysis; assay type: functional, cell-based; settings: dose 25-50 µM; summary of the method: as §1
[20] = system: MGC-803; experiment: Antitumor activity against human MGC-803 cells xenografted in nude mouse assessed as tumor inhibition ratio at 24 mg/kg, ip administered once every two days for 21 days relative to control; assay type: functional; settings: MGC-803, 504 h, time 21 day; summary of the method: as §2
[21] = Toxicity in nude mouse xenografted with human U-251 cells assessed as pathological changes in lung at 24 to 48 mg/kg, ip administered once every two days for 21 days by H and E staining based analysis; assay type: organism-based; settings: in vivo, 504 h, dose 24-48 mg/kg, time 21 day; summary of the method: as §4
[22] = system: MGC-803; experiment: Induction of cell cycle arrest in human MGC-803 cells assessed as accumulation of cells at G2/M phase at 50 uM incubated for 24 hrs by PI staining based flow cytometry (Rvb=12.91%); assay type: functional
[23] = Toxicity in nude mouse xenografted with human MGC-803 cells assessed as pathological changes in spleen at 12 to 48 mg/kg, ip administered once every two days for 21 days by H and E staining based analysis; assay type: organism-based; settings: in vivo, 504 h, dose 12-48 mg/kg, time 21 day; summary of the method: as §4
[24] = system: MGC-803; experiment: Induction of ferroptosis in human MGC-803 cells assessed as increase in intracellular lipid peroxide and ROS level by measuring increase in green fluorescence intensity at 50 uM incubated for 24 hrs by BODIPY 581/591 C11 staining based confocal microscopic analysis; assay type: functional, cell-based

With `CN(C)CCN1C(=O)c2cccc3c(N4CCN(C(=O)CCOCCOCCOCCOCCNC(=O)CCCCC5SCC6NC(=O)NC65)CC4)ccc(c23)C1=O` (centres undefined) the Activity [1] was “Dose-Dependent Effect”, the Activity [2] was “Active” and the Activity [3] was 18.57%. The inhibition in vivo at 24 mg/kg [4] was 74.8%, the Activity [5] was “Active” and the inhibition in vivo at 12 mg/kg [6] was 29.6%. The Activity [7] was “Active”, the Activity [8] was 22.7% and the inhibition [9] was “Active”. The Activity [10] was “Active”, the Activity [11] was “Non-Toxic” and the Activity [12] was “Active”. The Activity [13] was 23.3%, the Activity [14] was “Non-Toxic” and the Activity [15] was “Non-Toxic”. For the same compound, the Activity [16] was “Non-Toxic”, the Activity [17] was “Active” and the Activity [18] was “Non-Toxic”. The Activity [19] was “Active”, the inhibition in vivo at 24 mg/kg [20] was 39.6% and the Activity [21] was “Non-Toxic”. For the same compound, the Activity [22] was 26.25%, the Activity [23] was “Non-Toxic” and the Activity [24] was “Active”.
